From ChEMBL document CHEMBL4325831, “Novel Pyrrole-Imidazole Polyamide Hoechst Conjugate Suppresses Epstein-Barr Virus Replication and Virus-Positive Tumor Growth” (J Med Chem, 2018)
Activity calls are given as the source filed them. The rule behind the calls is not given here.

What was measured:
[1] = Inhibition of recombinant EBNA1 binding to biotin-labeled Epstein-Barr virus OriP hairpin DNA EBNA1 site 1 assessed as dissociation constant by SPR assay; set-up: species or system human gammaherpesvirus 4
[2] = Inhibition of recombinant EBNA1 binding to biotin-labeled Epstein-Barr virus OriP hairpin DNA EBNA1 site 1 mutant assessed as dissociation constant by SPR assay; set-up: species or system human gammaherpesvirus 4
Procedure, shortened: (§1)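 SPR on a streptavidin-coated chip (about 16 000 RU) carrying biotinylated short hairpin DNA, loaded at 200 nM and immobilized to about 700–900 RU. Run in HBS-EP (10 mM HEPES pH 7.4, 150 mM NaCl, 3 mM EDTA, 0.005% P20) at 25 °C. Polyamides were diluted first in ultrapure water, then into a concentration gradient. ka and kd were fitted from sensorgrams.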

[3] = Inhibition of recombinant EBNA1 binding to biotin-labeled Epstein-Barr virus OriP hairpin DNA EBNA1 site 2 assessed as dissociation constant by SPR assay; set-up: species or system human gammaherpesvirus 4
[4] = Inhibition of recombinant EBNA1 binding to biotin-labeled Epstein-Barr virus OriP hairpin DNA EBNA1 site 2 mutant assessed as dissociation constant by SPR assay; set-up: species or system human gammaherpesvirus 4; procedure, shortened: as §1
human gammaherpesvirus 4 [5] = assay: Inhibition of recombinant EBNA1 binding to biotin-labeled Epstein-Barr virus OriP hairpin DNA EBNA1 site 1 assessed as reduction in RU increase at 200 nM by SPR assay
Procedure, shortened: (§2)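 SPR in HBS-EP (10 mM HEPES pH 7.4, 150 mM NaCl, 3 mM EDTA, 0.005% P20) at 25 °C. Biotin hairpin DNA (200 nM) captured at 700–900 RU on streptavidin. Polyamide (200 nM) injected at 25 μL/min for 4 min with no dissociation phase, then 100 nM recombinant EBNA1 for 3 min. Relative reduction in RU rise recorded.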

human gammaherpesvirus 4 [6] = assay: Inhibition of recombinant EBNA1 binding to biotin-labeled Epstein-Barr virus OriP hairpin DNA EBNA1 site 2 assessed as reduction in RU increase at 200 nM by SPR assay; procedure, shortened: as §2
Human gammaherpesvirus 4 [7] = assay: Inhibition of Epstein-Barr virus-induced human Raji cell proliferation assessed reduction in cell viability at 10 uM measured at day 3 and day 6 post dose following media refreshment every 3 days trypan blue dye-based assay; format: functional, organism-based
Procedure, shortened: (§3)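 5 × 10^5 cells in 2 mL medium with 10 μM polyamide. After 3 days an equal volume of fresh medium containing polyamide was added. Living cells counted by 0.4% trypan blue exclusion at days 3 and 6. Significance by one-way ANOVA.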

Human gammaherpesvirus 4 [8] = assay: Inhibition of Epstein-Barr virus-induced human Daudi cell proliferation assessed reduction in cell viability at 10 uM measured at day 3 and day 6 post dose following media refreshment every 3 days trypan blue dye-based assay; format: functional, organism-based; procedure, shortened: as §3
MOLT-4 [9] = assay: Cell growth inhibition of human MOLT4 cells at 10 uM measured at day 3 and day 6 following media refreshment every 3 days by trypan blue dye-based assay; format: functional; procedure, shortened: as §3
Human gammaherpesvirus 4 [10] = assay: Inhibition of Epstein-Barr virus-induced human Daudi cell proliferation after 72 hrs by MTT assay; format: functional; details: human gammaherpesvirus 4, Daudi
Procedure, shortened: (§4)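 Suspension cells seeded at 7 × 10^3 per well, adherent at 3 × 10^3 per well, in quadruplicate across a concentration series. Grown 72 h, then viability relative to control read by MTT. GI50 from sigmoidal dose–response fit; at least triplicate experiments. RPMI-based medium for suspension lines, high-glucose DMEM for MDA-MB-231, both with 10% FBS, 5% CO2, 37 °C.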

Human gammaherpesvirus 4 [11] = assay: Inhibition of Epstein-Barr virus-induced human Raji cell proliferation after 72 hrs by MTT assay; format: functional; details: human gammaherpesvirus 4, Raji; procedure, shortened: as §4
Human gammaherpesvirus 4 [12] = assay: Inhibition of Epstein-Barr virus-induced […] cell proliferation after 72 hrs by MTT assay; format: functional; details: human gammaherpesvirus 4, B-95-8, 72 h; procedure, shortened: as §4
NALM-6 = assay: Cell growth inhibition of human NALM6 cells after 72 hrs by MTT assay; format: functional; details: NALM-6, 72 h; procedure, shortened: as §4
RPMI-8226 = assay: Cell growth inhibition of human RPMI8226 cells after 72 hrs by MTT assay; format: functional; details: RPMI-8226, 72 h; procedure, shortened: as §4
MOLT-4 [13] = assay: Cell growth inhibition of human MOLT4 cells after 72 hrs by MTT assay; format: functional; details: MOLT-4, 72 h; procedure, shortened: as §4
Jurkat = assay: Cell growth inhibition of human Jurkat cells after 72 hrs by MTT assay; format: functional; procedure, shortened: as §4
MDA-MB-231 = assay: Cell growth inhibition of human MDA-MB-231 cells after 72 hrs by MTT assay; format: functional; details: MDA-MB-231, 72 h; procedure, shortened: as §4
Raji [14] = assay: Inhibition of EBNA1 binding to Epstein-Barr virus OriP DNA in human Raji cells assessed as reduction in EBV copy number at 10 uM after 120 hrs by qRT-PCR analysis; format: cell-based; details: human gammaherpesvirus 4
Procedure, shortened: (§5)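 Raji (5 × 10^5), B95-8 (5 × 10^5) or Daudi (1 × 10^6) cells cultured with 10 μM polyamide. Genomic DNA extracted at intervals (Raji every 24 h). SYBR real-time PCR in triplicate: 95 °C 5 min, then 40 cycles of 95 °C 10 s / 60 °C 30 s, followed by melt curve. EBV copies relative to cellular DNA by ΔΔCt.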

Raji [15] = assay: Inhibition of EBNA1 binding to Epstein-Barr virus OriP DNA in human Raji cells at 10 uM after 24 to 48 hrs by chIP assay; format: cell-based; details: human gammaherpesvirus 4
Procedure, shortened: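 Raji cells with 10 μM polyamide, 8 × 10^6 harvested at 0, 24 and 48 h. Formaldehyde fixation, enzymatic chromatin ChIP; 2% input kept. IP overnight with 1 μg anti-EBNA1 or mouse IgG1, magnetic-bead capture. OriP detected by SYBR qPCR (95 °C 5 min; 40 cycles of 95 °C 15 s / 60 °C 60 s). ΔΔCt relative to input.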

Raji [16] = assay: Inhibition of EBNA1 binding to Epstein-Barr virus OriP DNA in human Raji cells assessed as reduction in EBNA1 protein expression up to 20 uM after 24 hrs by Western blot analysis; format: cell-based; details: human gammaherpesvirus 4
Procedure, shortened: (§6)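 Raji cells exposed 24 h to 0, 1, 2, 5, 10 or 20 μM. Cells lysed in nondenaturing buffer with protease inhibitors and run on 10% SDS-PAGE, then PVDF. Membranes probed overnight at 4 °C for EBNA1, EBNA2 and GAPDH, HRP secondary 1 h, chemiluminescent detection. At least triplicate.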

Raji [17] = assay: Inhibition of EBNA1 binding to Epstein-Barr virus OriP DNA in human Raji cells assessed as reduction in EBNA2 protein expression up to 20 uM after 24 hrs by Western blot analysis; format: cell-based; details: human gammaherpesvirus 4; procedure, shortened: as §6
Daudi = assay: Inhibition of EBNA1 binding to Epstein-Barr virus OriP DNA in human Daudi cells assessed as reduction in EBV copy number at 10 uM after 120 hrs by qRT-PCR analysis; format: cell-based; details: human gammaherpesvirus 4; procedure, shortened: as §5
human gammaherpesvirus 4 [18] = assay: Inhibition of EBNA1 binding to Epstein-Barr virus OriP DNA in […] cells assessed as reduction in EBV copy number at 10 uM after 120 hrs by qRT-PCR analysis; format: cell-based; procedure, shortened: as §5
Human gammaherpesvirus 4 [19] = assay: Inhibition of Epstein-Barr virus-induced human Raji cell proliferation xenografted in Balb/c mouse assessed as reduction in tumor size at 5 mg/kg, sc administered every 3 days for 25 days and measured every 3 days before drug injection; format: functional, organism-based
Procedure, shortened: (§7)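 Female Balb/c nude mice given 1 × 10^7 Raji cells sc in left flank (in 100 μL serum-free RPMI). Dosing began at tumor ~50 mm3 (L × W × 1/2W). Compound in 100 μL 5% DMSO/0.9% NaCl, injected sc around tumor every 3 days, eight injections; vehicle n = 6, treated groups n = 7. Tumor size and body weight taken before each injection. Tumor DNA analysed by real-time PCR for relative EBV copy number.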

Human gammaherpesvirus 4 [20] = assay: Inhibition of Epstein-Barr virus-induced human Raji cell proliferation xenografted in Balb/c mouse assessed as reduction in tumor size at 10 mg/kg, sc administered every 3 days for 25 days and measured every 3 days before drug injection; format: functional, organism-based; procedure, shortened: as §7
Human gammaherpesvirus 4 [21] = assay: Antiviral activity against Epstein-Barr virus positive human Raji cells xenografted in Balb/c mouse assessed as reduction in EBV DNA copy at 5 to 10 mg/kg, sc administered every 3 days for 25 days; format: functional, organism-based; procedure, shortened: as §7
[22] = Toxicity in Balb/c mouse infected with Epstein-Barr virus positive human Raji cells assessed as body weight loss at 5 to 10 mg/kg, sc administered every 3 days for 25 days and measured every 3 days before drug injection; format: organism-based; details: in vivo; procedure, shortened: as §7

Row | SMILES | Kd [1] [µM] | Kd [2] [µM] | Kd [3] [µM] | Kd [4] [µM] | fold change (FC) (human gammaherpesvirus 4 [5]) | fold change (FC) (human gammaherpesvirus 4 [6]) | inhibition (Human gammaherpesvirus 4 [7]) | inhibition (Human gammaherpesvirus 4 [8]) | growth inhibition (GI) (MOLT-4 [9]) | GI50 (Human gammaherpesvirus 4 [10]) [µM] | GI50 (Human gammaherpesvirus 4 [11]) [µM] | GI50 (Human gammaherpesvirus 4 [12]) [µM] | GI50 (NALM-6) [µM] | GI50 (RPMI-8226) [µM] | GI50 (MOLT-4 [13]) [µM] | GI50 (Jurkat) [µM] | GI50 (MDA-MB-231) [µM] | inhibition (Raji [14]) | inhibition (Raji [15]) | inhibition (Raji [16]) | other results
1 | CN(C)CCCNC(=O)c1cc(NC(=O)c2nc(NC(=O)c3cc(NC(=O)c4cc(NC(=O)[C@H](N)CCNC(=O)c5cc(NC(=O)c6cc(NC(=O)c7cc(NC(=O)c8nccn8C)cn7C)cn6C)cn5C)cn4C)cn3C)cn2C)cn1C | 0.0015 | 0.0252 | 0.00452 | 0.0206 | 0.646 | 0.524 | Active | Active | inactive | 12.9 | 29.4 | 30.2 | 41.9 | 43.9 | 30.3 | > 100 | > 100 | inactive | inactive | inactive | inhibition (Raji [17]): inactive
2 | CN(C)CCCNC(=O)c1cc(NC(=O)c2nc(NC(=O)c3cc(NC(=O)c4cc(NC(=O)[C@@H](CCNC(=O)c5cc(NC(=O)c6cc(NC(=O)c7cc(NC(=O)c8nccn8C)cn7C)cn6C)cn5C)NC(=O)CCCOc5ccc(-c6nc7cc(-c8nc9cc(N%10CCN(C)CC%10)ccc9[nH]8)ccc7[nH]6)cc5)cn4C)cn3C)cn2C)cn1C | 0.0228 | 0.747 | 0.0129 | 0.187 | 0.583 | 0.412 | Active | Active | inactive | 4.02 | 8 | 9.42 | 22.2 | 24.5 | 25 | > 100 | > 100 | Active | Active | Dose-dependent effect | inhibition (Daudi): Active; inhibition (human gammaherpesvirus 4 [18]): Active; inhibition (Raji [17]): Dose-dependent effect; inhibition (Human gammaherpesvirus 4 [19]): Active; inhibition (Human gammaherpesvirus 4 [20]): Active; Activity (Human gammaherpesvirus 4 [21]): Active; Activity [22]: Non-Toxic
3 | CN(C)CCCNC(=O)c1cc(NC(=O)c2cc(NC(=O)c3cc(NC(=O)c4cc(NC(=O)[C@@H](CCNC(=O)c5cc(NC(=O)c6cc(NC(=O)c7nc(NC(=O)c8nccn8C)cn7C)cn6C)cn5C)NC(=O)CCCOc5ccc(-c6nc7cc(-c8nc9cc(N%10CCN(C)CC%10)ccc9[nH]8)ccc7[nH]6)cc5)cn4C)cn3C)cn2C)cn1C | 0.335 | – | 0.263 | – | 0.091 | 0.088 | – | – | – | – | – | – | – | – | – | – | – | inactive | – | – | –
